Assay results as given in ChEMBL document CHEMBL4715736, “Identification of anticancer agents based on the thieno[2,3-b]pyridine and 1H-pyrazole molecular scaffolds” (2016).

The molecules below were run on MCF7 (assay: Growth inhibition of human MCF7 cells assessed as cell growth at 0.01 uM incubated for 48 hrs by sulforhodamine B assay relative to control). Settings: read-out: Activity.
Type: functional

Row | Compound | growth at 0.01 µM [%]
1 | Cc1ccc(NC(=O)c2sc3nc4c(cc3c2N)C(=O)CCC4)cc1C | 89

These molecules were tested on SK-MEL-28 (assay: Growth inhibition of human SK-MEL-28 cells assessed as cell growth at 1 uM incubated for 48 hrs by sulforhodamine B assay relative to control). Settings: read-out: Activity.
Type: functional

Row | Compound | growth at 1 µM [%]
2 | Cc1ccc(NC(=O)c2sc3nc4c(cc3c2N)C(=O)CCC4)cc1C | 51

What follows are molecules tested on RXF 393 (assay: Growth inhibition of human RXF 393 cells assessed as cell growth at 100 uM incubated for 48 hrs by sulforhodamine B assay relative to control). Settings: read-out: Activity.
Type: functional

Row | Compound | growth at 100 µM [%]
3 | Cc1ccc(NC(=O)c2sc3nc4c(cc3c2N)C(=O)CCC4)cc1C | 14

The molecules below were run on HCT-15 (assay: Growth inhibition of human HCT-15 cells assessed as cell growth at 0.01 uM incubated for 48 hrs by sulforhodamine B assay relative to control). Settings: read-out: Activity.
Type: functional

Row | Compound | growth at 0.01 µM [%]
4 | Cc1ccc(NC(=O)c2sc3nc4c(cc3c2N)C(=O)CCC4)cc1C | 95

These molecules were tested on COLO 205 (assay: Growth inhibition of human COLO 205 cells assessed as cell growth at 0.1 uM incubated for 48 hrs by sulforhodamine B assay relative to control). Settings: read-out: Activity.
Type: functional
In short: (§1)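 NCI Developmental Therapeutics Program NCI60 panel. Compounds that were active in the 10 µM one-dose screen went on to dose–response testing. Growth at each concentration is expressed relative to untreated control (100%). GI50 (concentration giving 50% of maximal inhibition of proliferation) and TGI (concentration giving total growth inhibition) were derived from the curves.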

Row | Compound | growth at 0.1 µM [%]
5 | Cc1ccc(NC(=O)c2sc3nc4c(cc3c2N)C(=O)CCC4)cc1C | 98

These molecules were tested on OVCAR-4 (assay: Growth inhibition of human OVCAR-4 cells assessed as cell growth at 0.1 uM incubated for 48 hrs by sulforhodamine B assay relative to control). Settings: read-out: Activity.
Type: functional

Row | Compound | growth at 0.1 µM [%]
6 | Cc1ccc(NC(=O)c2sc3nc4c(cc3c2N)C(=O)CCC4)cc1C | 82

What follows are molecules tested on Malme-3M (assay: Growth inhibition of human Malme-3M cells assessed as cell growth at 1 uM incubated for 48 hrs by sulforhodamine B assay relative to control). Settings: read-out: Activity.
Type: functional

Row | Compound | growth at 1 µM [%]
7 | Cc1ccc(NC(=O)c2sc3nc4c(cc3c2N)C(=O)CCC4)cc1C | 24

The molecules below were run on U-251 (assay: Growth inhibition of human U-251 cells assessed as cell growth at 0.01 uM incubated for 48 hrs by sulforhodamine B assay relative to control). Settings: read-out: Activity.
Type: functional

Row | Compound | growth at 0.01 µM [%]
8 | Cc1ccc(NC(=O)c2sc3nc4c(cc3c2N)C(=O)CCC4)cc1C | 98

What follows are molecules tested on BT-549 (assay: Growth inhibition of human BT-549 cells incubated for 48 hrs by sulforhodamine B assay). Settings: not given.
Type: functional
In short: as §1

Row | Compound | TGI [µM]
9 | Cc1ccc(NC(=O)c2sc3nc4c(cc3c2N)C(=O)CCC4)cc1C | > 100

Same assay, conditions: read-out: LC50 (the source's name)

Row | Compound | CC50 [µM]
10 | Cc1ccc(NC(=O)c2sc3nc4c(cc3c2N)C(=O)CCC4)cc1C | > 100

These molecules were tested on HT-29 (assay: Growth inhibition of human HT-29 cells assessed as cell growth at 0.1 uM incubated for 48 hrs by sulforhodamine B assay relative to control). Settings: read-out: Activity.
Type: functional

Row | Compound | growth at 0.1 µM [%]
11 | Cc1ccc(NC(=O)c2sc3nc4c(cc3c2N)C(=O)CCC4)cc1C | 104

Each molecule was assayed on IGROV-1 (assay: Growth inhibition of human IGROV-1 cells assessed as cell growth at 0.01 uM incubated for 48 hrs by sulforhodamine B assay relative to control). Settings: read-out: Activity.
Type: functional

Row | Compound | growth at 0.01 µM [%]
12 | Cc1ccc(NC(=O)c2sc3nc4c(cc3c2N)C(=O)CCC4)cc1C | 104

These molecules were tested on HCT-15 (assay: Growth inhibition of human HCT-15 cells assessed as cell growth at 100 uM incubated for 48 hrs by sulforhodamine B assay relative to control). Settings: read-out: Activity.
Type: functional

Row | Compound | growth at 100 µM [%]
13 | Cc1ccc(NC(=O)c2sc3nc4c(cc3c2N)C(=O)CCC4)cc1C | 7

These molecules were tested on OVCAR-5 (assay: Growth inhibition of human OVCAR-5 cells assessed as cell growth at 1 uM incubated for 48 hrs by sulforhodamine B assay relative to control). Settings: read-out: Activity.
Type: functional

Row | Compound | growth at 1 µM [%]
14 | Cc1ccc(NC(=O)c2sc3nc4c(cc3c2N)C(=O)CCC4)cc1C | 66

Each molecule was assayed on MOLT-4 (assay: Growth inhibition of human MOLT-4 cells assessed as cell growth at 0.1 uM incubated for 48 hrs by sulforhodamine B assay relative to control). Settings: read-out: Activity.
Type: functional

Row | Compound | growth at 0.1 µM [%]
15 | Cc1ccc(NC(=O)c2sc3nc4c(cc3c2N)C(=O)CCC4)cc1C | 106

The molecules below were run on SNB-75 (assay: Growth inhibition of human SNB-75 cells assessed as cell growth at 1 uM incubated for 48 hrs by sulforhodamine B assay relative to control). Settings: read-out: Activity.
Type: functional

Row | Compound | growth at 1 µM [%]
16 | Cc1ccc(NC(=O)c2sc3nc4c(cc3c2N)C(=O)CCC4)cc1C | -7

What follows are molecules tested on NCI-H322M (assay: Growth inhibition of human NCI-H322M cells assessed as cell growth at 0.1 uM incubated for 48 hrs by sulforhodamine B assay relative to control). Settings: read-out: Activity.
Type: functional

Row | Compound | growth at 0.1 µM [%]
17 | Cc1ccc(NC(=O)c2sc3nc4c(cc3c2N)C(=O)CCC4)cc1C | 94

The molecules below were run on OVCAR-8 (assay: Growth inhibition of human OVCAR-8 cells assessed as cell growth at 100 uM incubated for 48 hrs by sulforhodamine B assay relative to control). Settings: read-out: Activity.
Type: functional

Row | Compound | growth at 100 µM [%]
18 | Cc1ccc(NC(=O)c2sc3nc4c(cc3c2N)C(=O)CCC4)cc1C | 11

These molecules were tested on NCI/ADR-RES (assay: Growth inhibition of human NCI/ADR-RES cells assessed as cell growth at 0.01 uM incubated for 48 hrs by sulforhodamine B assay relative to control). Settings: read-out: Activity.
Type: functional

Row | Compound | growth at 0.01 µM [%]
19 | Cc1ccc(NC(=O)c2sc3nc4c(cc3c2N)C(=O)CCC4)cc1C | 100

What follows are molecules tested on KM12 (assay: Growth inhibition of human KM12 cells assessed as cell growth at 100 uM incubated for 48 hrs by sulforhodamine B assay relative to control). Settings: read-out: Activity.
Type: functional

Row | Compound | growth at 100 µM [%]
20 | Cc1ccc(NC(=O)c2sc3nc4c(cc3c2N)C(=O)CCC4)cc1C | 9

The molecules below were run on KM12 (assay: Growth inhibition of human KM12 cells assessed as cell growth at 0.01 uM incubated for 48 hrs by sulforhodamine B assay relative to control). Settings: read-out: Activity.
Type: functional

Row | Compound | growth at 0.01 µM [%]
21 | Cc1ccc(NC(=O)c2sc3nc4c(cc3c2N)C(=O)CCC4)cc1C | 98

Each molecule was assayed on OVCAR-8 (assay: Growth inhibition of human OVCAR-8 cells assessed as cell growth at 0.01 uM incubated for 48 hrs by sulforhodamine B assay relative to control). Settings: read-out: Activity.
Type: functional

Row | Compound | growth at 0.01 µM [%]
22 | Cc1ccc(NC(=O)c2sc3nc4c(cc3c2N)C(=O)CCC4)cc1C | 97

Each molecule was assayed on 786-0 (assay: Growth inhibition of human 786-0 cells incubated for 48 hrs by sulforhodamine B assay). Settings: not given.
Type: functional
In short: as §1

Row | Compound | GI50 [µM] | TGI [µM]
23 | Cc1ccc(NC(=O)c2sc3nc4c(cc3c2N)C(=O)CCC4)cc1C | 0.614 | > 100

Same assay, conditions: read-out: LC50 (the source's name)

Row | Compound | CC50 [µM]
24 | Cc1ccc(NC(=O)c2sc3nc4c(cc3c2N)C(=O)CCC4)cc1C | > 100

Each molecule was assayed on NCI-H226 (assay: Growth inhibition of human NCI-H226 cells assessed as cell growth at 100 uM incubated for 48 hrs by sulforhodamine B assay relative to control). Settings: read-out: Activity.
Type: functional

Row | Compound | growth at 100 µM [%]
25 | Cc1ccc(NC(=O)c2sc3nc4c(cc3c2N)C(=O)CCC4)cc1C | 36

Each molecule was assayed on SW-620 (assay: Growth inhibition of human SW-620 cells assessed as cell growth at 1 uM incubated for 48 hrs by sulforhodamine B assay relative to control). Settings: read-out: Activity.
Type: functional

Row | Compound | growth at 1 µM [%]
26 | Cc1ccc(NC(=O)c2sc3nc4c(cc3c2N)C(=O)CCC4)cc1C | 19

These molecules were tested on SN12C (assay: Growth inhibition of human SN12C cells assessed as cell growth at 0.01 uM incubated for 48 hrs by sulforhodamine B assay relative to control). Settings: read-out: Activity.
Type: functional

Row | Compound | growth at 0.01 µM [%]
27 | Cc1ccc(NC(=O)c2sc3nc4c(cc3c2N)C(=O)CCC4)cc1C | 94

These molecules were tested on HCC 2998 (assay: Growth inhibition of human HCC 2998 cells assessed as cell growth at 0.01 uM incubated for 48 hrs by sulforhodamine B assay relative to control). Settings: read-out: Activity.
Type: functional
In short: as §1

Row | Compound | growth at 0.01 µM [%]
28 | Cc1ccc(NC(=O)c2sc3nc4c(cc3c2N)C(=O)CCC4)cc1C | 99

What follows are molecules tested on T47D (assay: Growth inhibition of human T47D cells assessed as cell growth at 100 uM incubated for 48 hrs by sulforhodamine B assay relative to control). Settings: read-out: Activity.
Type: functional

Row | Compound | growth at 100 µM [%]
29 | Cc1ccc(NC(=O)c2sc3nc4c(cc3c2N)C(=O)CCC4)cc1C | -13

The molecules below were run on CCRF-CEM (assay: Growth inhibition of human CCRF-CEM cells assessed as cell growth at 1 uM incubated for 48 hrs by sulforhodamine B assay relative to control). Settings: read-out: Activity.
Type: functional
In short: as §1

Row | Compound | growth at 1 µM [%]
30 | Cc1ccc(NC(=O)c2sc3nc4c(cc3c2N)C(=O)CCC4)cc1C | 7

These molecules were tested on SF-539 (assay: Growth inhibition of human SF-539 cells assessed as cell growth at 0.01 uM incubated for 48 hrs by sulforhodamine B assay relative to control). Settings: read-out: Activity.
Type: functional

Row | Compound | growth at 0.01 µM [%]
31 | Cc1ccc(NC(=O)c2sc3nc4c(cc3c2N)C(=O)CCC4)cc1C | 97

What follows are molecules tested on DU-145 (assay: Growth inhibition of human DU-145 cells assessed as cell growth at 100 uM incubated for 48 hrs by sulforhodamine B assay relative to control). Settings: read-out: Activity.
Type: functional
In short: as §1

Row | Compound | growth at 100 µM [%]
32 | Cc1ccc(NC(=O)c2sc3nc4c(cc3c2N)C(=O)CCC4)cc1C | 14

What follows are molecules tested on OVCAR-3 (assay: Growth inhibition of human OVCAR-3 cells incubated for 48 hrs by sulforhodamine B assay). Settings: not given.
Type: functional
In short: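 NCI DTP 60-line human tumour panel. Dose-response curves were run only for ligands active in the initial 10 µM screen. GI50 (concentration giving 50% of maximal inhibition of proliferation) and TGI (concentration giving total growth inhibition) were derived from these curves.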

Row | Compound | GI50 [µM] | TGI [µM]
33 | Cc1ccc(NC(=O)c2sc3nc4c(cc3c2N)C(=O)CCC4)cc1C | 0.343 | 1.4

Same assay, conditions: read-out: LC50 (the source's name)

Row | Compound | CC50 [µM]
34 | Cc1ccc(NC(=O)c2sc3nc4c(cc3c2N)C(=O)CCC4)cc1C | > 100

What follows are molecules tested on KM12 (assay: Growth inhibition of human KM12 cells assessed as cell growth at 0.1 uM incubated for 48 hrs by sulforhodamine B assay relative to control). Settings: read-out: Activity.
Type: functional

Row | Compound | growth at 0.1 µM [%]
35 | Cc1ccc(NC(=O)c2sc3nc4c(cc3c2N)C(=O)CCC4)cc1C | 96

These molecules were tested on SK-MEL-5 (assay: Growth inhibition of human SK-MEL-5 cells assessed as cell growth at 1 uM incubated for 48 hrs by sulforhodamine B assay relative to control). Settings: read-out: Activity.
Type: functional

Row | Compound | growth at 1 µM [%]
36 | Cc1ccc(NC(=O)c2sc3nc4c(cc3c2N)C(=O)CCC4)cc1C | 21

The molecules below were run on DU-145 (assay: Growth inhibition of human DU-145 cells assessed as cell growth at 1 uM incubated for 48 hrs by sulforhodamine B assay relative to control). Settings: read-out: Activity.
Type: functional
In short: as §1

Row | Compound | growth at 1 µM [%]
37 | Cc1ccc(NC(=O)c2sc3nc4c(cc3c2N)C(=O)CCC4)cc1C | 35

The molecules below were run on SW-620 (assay: Growth inhibition of human SW-620 cells assessed as cell growth at 100 uM incubated for 48 hrs by sulforhodamine B assay relative to control). Settings: read-out: Activity.
Type: functional

Row | Compound | growth at 100 µM [%]
38 | Cc1ccc(NC(=O)c2sc3nc4c(cc3c2N)C(=O)CCC4)cc1C | 18
